For experiment [1], the system named is Clostridioides difficile. Put plainly: Inhibition of spore germination in Clostridium difficile R20291 assessed as residual activity at 125 uM measured every minute for 2 hrs by absorbance based analysis relative to control. It counts as functional. In outline:
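Single-concentration screen of R20291 spores (OD580 1.0) in 100 mM sodium phosphate, pH 6.0, with 5 mg/mL bicarbonate and 2.5% DMSO. Compound at 125 μM final, in triplicate, with 6 mM taurocholate and 12 mM glycine. OD580 is read each minute for 2 h, normalized to time zero, and compared with untreated spores.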

In experiment [2] the test system is Clostridioides difficile. Put plainly: Inhibition of spore germination in Clostridium difficile R20291 assessed as inhibition of spore germination measured every minute for 2 hrs by absorbance based analysis. Type of experiment: functional, organism-based. Conditions: R20291, 2 h. An outline of the steps: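 Spores of strain R20291 diluted to OD580 1.0 in 100 mM sodium phosphate, pH 6.0, with 5 mg/mL sodium bicarbonate. Germinant is 6 mM taurocholate plus 12 mM glycine, with compound at various concentrations. OD580 is read every minute for 2 h and normalized to time zero. Value is fitted from percent germination versus log concentration.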

On to `Cc1ccc2c(c1)CCN2C(=O)CC[C@@H](C)[C@H]1CC[C@H]2[C@@H]3[C@H](O)C[C@@H]4C[C@H](O)CC[C@]4(C)[C@H]3C[C@H](O)[C@]12C`, for which the Activity with Clostridioides difficile [1] is 100%.
As for `C[C@H](CCC(=O)N1CCCC1)[C@H]1CC[C@H]2[C@@H]3[C@H](O)C[C@@H]4C[C@H](O)CC[C@]4(C)[C@H]3C[C@H](O)[C@]12C`, the IC50 in the experiment on Clostridioides difficile [2] worked out at 38 µM. For the same compound, the Activity in the experiment on Clostridioides difficile [1] is on record as 29%.
As to `C[C@H](CCC(=O)N1CCC(O)CC1)[C@H]1CC[C@H]2[C@@H]3[C@H](O)C[C@@H]4C[C@H](O)CC[C@]4(C)[C@H]3C[C@H](O)[C@]12C`, the Activity in the experiment on Clostridioides difficile [1] was found to be 88%.
Regarding `C[C@H](CCC(=O)N1CCCc2ccccc21)[C@H]1CC[C@H]2[C@@H]3[C@H](O)C[C@@H]4C[C@H](O)CC[C@]4(C)[C@H]3C[C@H](O)[C@]12C`, the IC50 in the experiment on Clostridioides difficile [2] was 22 µM. In addition, the Activity with Clostridioides difficile [1] was 17%.
With `C[C@H](CCC(=O)N1CCc2cc(Br)ccc21)[C@H]1CC[C@H]2[C@@H]3[C@H](O)C[C@@H]4C[C@H](O)CC[C@]4(C)[C@H]3C[C@H](O)[C@]12C`, the Activity in the experiment on Clostridioides difficile [1] is reported as 90%.
As for `C[C@H](CCC(=O)N(C)c1ccccc1)[C@H]1CC[C@H]2[C@@H]3[C@H](O)C[C@@H]4C[C@H](O)CC[C@]4(C)[C@H]3C[C@H](O)[C@]12C`, the IC50 with Clostridioides difficile [2] stood at 32 µM. In addition, in the experiment on Clostridioides difficile [1], the Activity was 31%.
For the compound `CCN(CC)C(=O)CC[C@@H](C)[C@H]1CC[C@H]2[C@@H]3[C@H](O)C[C@@H]4C[C@H](O)CC[C@]4(C)[C@H]3C[C@H](O)[C@]12C`, the half-maximal inhibitory concentration (IC50) in the experiment with Clostridioides difficile [2] is 29 µM. In the experiment on Clostridioides difficile [1], the Activity turned out to be 0.05%.
In the same order, the values of `C[C@H](CCC(=O)N1CCc2cc(F)ccc21)[C@H]1CC[C@H]2[C@@H]3[C@H](O)C[C@@H]4C[C@H](O)CC[C@]4(C)[C@H]3C[C@H](O)[C@]12C` are 0.4 µM and 5%.
For the compound `C[C@H](CCC(=O)N1CCc2cc(Br)ccc2C1)[C@H]1CC[C@H]2[C@@H]3[C@H](O)C[C@@H]4C[C@H](O)CC[C@]4(C)[C@H]3C[C@H](O)[C@]12C`, the Activity with Clostridioides difficile [1] stood at 100%.
Same read-out and setting: next, `C[C@H](CCC(=O)N1CCc2ccccc2C1)[C@H]1CC[C@H]2[C@@H]3[C@H](O)C[C@@H]4C[C@H](O)CC[C@]4(C)[C@H]3C[C@H](O)[C@]12C`: 78%.
On to `C[C@H](CCC(=O)N1CCCCC1)[C@H]1CC[C@H]2[C@@H]3[C@H](O)C[C@@H]4C[C@H](O)CC[C@]4(C)[C@H]3C[C@H](O)[C@]12C`, for which the half-inhibitory concentration (IC50) with Clostridioides difficile [2] worked out at 37 µM. Moreover, in the experiment with Clostridioides difficile [1], the Activity worked out at 15%.
Take `C[C@H](CCC(=O)N1CCc2cc(Cl)ccc21)[C@H]1CC[C@H]2[C@@H]3[C@H](O)C[C@@H]4C[C@H](O)CC[C@]4(C)[C@H]3C[C@H](O)[C@]12C`: in the experiment with Clostridioides difficile [1], the Activity is recorded as 70%.
The same measure, in the same setting: then `COc1ccc2c(c1)N(C(=O)CC[C@@H](C)[C@H]1CC[C@H]3[C@@H]4[C@H](O)C[C@@H]5C[C@H](O)CC[C@]5(C)[C@H]4C[C@H](O)[C@]13C)CC2`, with 100%; and `Cc1ccc2c(c1)CCCN2C(=O)CC[C@@H](C)[C@H]1CC[C@H]2[C@@H]3[C@H](O)C[C@@H]4C[C@H](O)CC[C@]4(C)[C@H]3C[C@H](O)[C@]12C`, with 100%.
On to `C[C@H](CCC(=O)N1CCc2c(Cl)cccc21)[C@H]1CC[C@H]2[C@@H]3[C@H](O)C[C@@H]4C[C@H](O)CC[C@]4(C)[C@H]3C[C@H](O)[C@]12C`, for which the Activity with Clostridioides difficile [1] is 95%.
Regarding `COc1ccc2c(c1)CCN(C(=O)CC[C@@H](C)[C@H]1CC[C@H]3[C@@H]4[C@H](O)C[C@@H]5C[C@H](O)CC[C@]5(C)[C@H]4C[C@H](O)[C@]13C)C2`, the Activity in the experiment on Clostridioides difficile [1] is given as 100%.
For `C[C@H](CCC(=O)N1CCc2ccccc21)[C@H]1CC[C@H]2[C@@H]3[C@H](O)C[C@@H]4C[C@H](O)CC[C@]4(C)[C@H]3C[C@H](O)[C@]12C`, the IC50 in the experiment on Clostridioides difficile [2] came out at 1 µM. Further, the Activity in the experiment on Clostridioides difficile [1] came to 4%.

The record behind these values is ChEMBL document CHEMBL5634107, “The design, synthesis, and inhibition of Clostridioides difficile spore germination by acyclic and bicyclic tertiary amide analogs of cholate” (Eur J Med Chem, 2023).
